ChEMBL document CHEMBL4715860 (J Med Chem, 2020)
pKd, pKi: −log10 of the molar value. Active and inactive are the calls of the source. No cut-off for these calls is given here.

How the values were obtained:
P-glycoprotein = experiment: Substrate activity at human P-glycoprotein stably expressed in MDCK cells assessed as efflux ratio at 1 uM measured after 5 to 20 mins by UPLC-MS/MS analysis; type: ADME, cell-based; details: MDCK-MDR1, time 5-20 min
Summary of the method: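 CRISPR canine-MDR1-knockout MDCKII cells stably expressing human MDR1, with the knockout parent line as control. Cells grown 5 days on TransWell filters and preincubated in HBSS 30 min at 37 °C. Compound at 1 μM added apical or basolateral. Receiver sampled at 5, 10 and 20 min; UPLC-MS/MS.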

[1] = target: PI3-kinase p110-alpha/p85-alpha (Homo sapiens, UniProt P42336); experiment: Inhibition of alexa fluor 647-labeled kinase tracer 314 binding to recombinant human N-terminal His-tagged p110alpha/p85alpha expressed in baculovirus expression system measured after 60 mins by LanthaScreen TR-FRET assay relative to control
[2] = target: Phosphatidylinositol 4,5-bisphosphate 3-kinase catalytic subunit gamma isoform (Homo sapiens, UniProt P48736); experiment: Binding affinity to wild-type human partial length PIK3CG (S144 to A1102 residues) expressed in HEK293 cells measured after 1 hr by Kinomescan method; type: cell-based
Summary of the method: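 Compound given as an 11-point threefold series from 30 μM, in technical duplicate. Kd from a Hill fit with slope fixed at −1.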

CYP1A1 = target: T1, CYP1A1 (Homo sapiens, UniProt P04798); experiment: Drug metabolism assessed as human recombinant CYP1A1 expressed in baculovirus infected insect cells-mediated metabolism by measuring parent compound remaining at 1 uM incubated for 60 mins in presence of NADPH regenerating system by UHPLC based LC-MS analysis; type: ADME; details: read-out: Stabilty
T1 sequence (P04798 whole entry): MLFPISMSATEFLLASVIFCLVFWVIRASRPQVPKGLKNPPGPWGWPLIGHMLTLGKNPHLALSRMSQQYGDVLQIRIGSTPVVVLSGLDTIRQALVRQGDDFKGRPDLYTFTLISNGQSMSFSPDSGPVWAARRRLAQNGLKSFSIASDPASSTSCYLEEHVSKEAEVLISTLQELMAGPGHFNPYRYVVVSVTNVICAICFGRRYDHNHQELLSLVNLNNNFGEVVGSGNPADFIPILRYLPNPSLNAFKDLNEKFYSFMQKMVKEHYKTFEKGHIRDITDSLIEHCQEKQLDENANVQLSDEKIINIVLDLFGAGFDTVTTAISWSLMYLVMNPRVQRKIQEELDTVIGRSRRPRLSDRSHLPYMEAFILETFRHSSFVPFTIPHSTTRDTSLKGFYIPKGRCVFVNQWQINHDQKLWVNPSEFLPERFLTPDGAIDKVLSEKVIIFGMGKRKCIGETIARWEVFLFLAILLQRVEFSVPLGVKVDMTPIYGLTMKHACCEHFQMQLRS

[3] = Metabolic stability in human hepatocytes assessed as parent compound remaining at 5 uM incubated for 3 hrs by LC-MS analysis; type: ADME, cell-based, Hepatocyte; details: read-out: Stabilty
Summary of the method: (§1)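 Cryopreserved primary hepatocytes in suspension (CD-1 mouse, Sprague-Dawley rat, Beagle dog, human). Compound diluted from 10 mM DMSO stock to 5 μM final. Sampled at 0, 15, 60, 90 and 180 min, protein precipitated with ACN plus internal standard, supernatant analysed by LC−MS. Run in duplicate. 7-ethoxycoumarin as positive control. Hepatocyte-free medium incubations as negative control.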

[4] = Cmax in C57BL/6J mouse plasma at 10 mg/kg, po administered as single dose by mass spectrometry based UHPLC analysis; type: ADME, organism-based; design: route oral, dose 10 mg/kg
Summary of the method: (§2)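 Female C57BL/6J mice, one oral dose of 10 mg/kg in 20% Captisol; plasma and brain levels over time, n = 3 per time point (mean).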

[5] = Metabolic stability in Beagle dog hepatocytes assessed as parent compound remaining at 5 uM incubated for 3 hrs by LC-MS analysis; type: ADME, cell-based, Canis lupus familiaris, Hepatocyte; details: read-out: Stabilty; summary of the method: as §1
Mus musculus [6] = experiment: In vivo inhibition of PI3Kalpha C57BL/6J mouse assessed as increase in plasma insulin concentration at 25 mg/kg, po measured after 8 hrs by ELISA; type: functional, organism-based
Summary of the method: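 Female C57BL/6J mice given one oral dose (25 mg/kg); plasma insulin and glucose monitored over time, mean ± SEM.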

[7] = Elimination half life in C57BL/6J mouse plasma at 25 mg/kg, po administered as single dose by mass spectrometry based UHPLC analysis; type: ADME, organism-based; details: read-out: beta t1/2 (converted)
Summary of the method: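 One oral dose of 25 mg/kg to female C57BL/6J mice. Plasma and brain concentrations followed over time, n = 3 per time point (mean).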

[8] = Elimination half life in C57BL/6J mouse brain at 10 mg/kg, po administered as single dose by mass spectrometry based UHPLC analysis; type: ADME, organism-based; details: read-out: beta t1/2 (converted); summary of the method: as §2
Rattus norvegicus = experiment: In vivo inhibition of PI3Kalpha Sprague-Dawley rat assessed as increase in plasma glucose concentration at 5 mg/kg, po measured after 8 hrs by glucoseoxidase-peroxide coupled colorimetric assay; type: functional, organism-based
Summary of the method: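 Male Sprague Dawley rats dosed orally at 5 mg/kg; plasma insulin and glucose followed over time against vehicle, n = 3, mean ± SEM.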

Mus musculus [9] = experiment: In vivo inhibition of mTORC1 signalling in C57BL/6J mouse brain assessed as reduction in RPS6 phosphorylation at S235/236 residue at 25 mg/kg, po incubated for 30 mins by Western blot analysis; type: functional, organism-based
Summary of the method: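 Female C57BL/6J mice dosed at 25 mg/kg p.o.; cortex collected 30 min later and lysed. Equal protein run on SDS-PAGE and western blotted for pS6(Ser235/236), pPKB(Ser473) and α-tubulin, detected by HRP secondary antibodies and ECL. Signal expressed as % of control cortex, n = 3, mean ± SEM, unpaired t-test.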

[10] = AUC (0 to 8 hrs) in C57BL/6J mouse brain at 10 mg/kg, po administered as single dose by mass spectrometry based UHPLC analysis; type: ADME, organism-based; design: time < 8 hr, route oral, dose 10 mg/kg; summary of the method: as §2
[11] = Toxicity in Tsc1-GFAP knockout Balb/c mouse assessed as change in body weight at 10 to 50 mg/kg, po administered as single dose; type: organism-based; details: in vivo, dose 10-50 mg/kg
[12] = Intrinsic clearance in Beagle dog hepatocytes assessed per million cells at 5 uM incubated for 3 hrs by LC-MS analysis; type: ADME, cell-based, Canis lupus familiaris, Hepatocyte; details: read-out: CLH
Summary of the method: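 Cryopreserved Beagle dog hepatocytes in suspension with compound at 5 μM (final, from 10 mM DMSO stock). Sampled at 0, 15, 60, 90 and 180 min, ACN-precipitated and analysed by LC-MS. Duplicates; 7-ethoxycoumarin as positive control, hepatocyte-free medium as negative control. CLint given per 10^6 cells, mean ± SEM (n = 2).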

[13] = Tmax in C57BL/6J mouse plasma at 10 mg/kg, po administered once a day for 4 consecutive days by mass spectrometry based UHPLC analysis; type: ADME, organism-based; details: time 4 day
Summary of the method: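 Female C57BL/6J mice dosed orally at 10 mg/kg in 20% Captisol, either once or once daily for 4 days with sampling after the last dose on day 4. Plasma and brain concentrations followed over time. Tmax taken from at least 3 time points.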

Sequence of Phosphatidylinositol 4,5-bisphosphate 3-kinase catalytic subunit gamma isoform (P48736 whole entry, the tested form may be a part, canonical isoform): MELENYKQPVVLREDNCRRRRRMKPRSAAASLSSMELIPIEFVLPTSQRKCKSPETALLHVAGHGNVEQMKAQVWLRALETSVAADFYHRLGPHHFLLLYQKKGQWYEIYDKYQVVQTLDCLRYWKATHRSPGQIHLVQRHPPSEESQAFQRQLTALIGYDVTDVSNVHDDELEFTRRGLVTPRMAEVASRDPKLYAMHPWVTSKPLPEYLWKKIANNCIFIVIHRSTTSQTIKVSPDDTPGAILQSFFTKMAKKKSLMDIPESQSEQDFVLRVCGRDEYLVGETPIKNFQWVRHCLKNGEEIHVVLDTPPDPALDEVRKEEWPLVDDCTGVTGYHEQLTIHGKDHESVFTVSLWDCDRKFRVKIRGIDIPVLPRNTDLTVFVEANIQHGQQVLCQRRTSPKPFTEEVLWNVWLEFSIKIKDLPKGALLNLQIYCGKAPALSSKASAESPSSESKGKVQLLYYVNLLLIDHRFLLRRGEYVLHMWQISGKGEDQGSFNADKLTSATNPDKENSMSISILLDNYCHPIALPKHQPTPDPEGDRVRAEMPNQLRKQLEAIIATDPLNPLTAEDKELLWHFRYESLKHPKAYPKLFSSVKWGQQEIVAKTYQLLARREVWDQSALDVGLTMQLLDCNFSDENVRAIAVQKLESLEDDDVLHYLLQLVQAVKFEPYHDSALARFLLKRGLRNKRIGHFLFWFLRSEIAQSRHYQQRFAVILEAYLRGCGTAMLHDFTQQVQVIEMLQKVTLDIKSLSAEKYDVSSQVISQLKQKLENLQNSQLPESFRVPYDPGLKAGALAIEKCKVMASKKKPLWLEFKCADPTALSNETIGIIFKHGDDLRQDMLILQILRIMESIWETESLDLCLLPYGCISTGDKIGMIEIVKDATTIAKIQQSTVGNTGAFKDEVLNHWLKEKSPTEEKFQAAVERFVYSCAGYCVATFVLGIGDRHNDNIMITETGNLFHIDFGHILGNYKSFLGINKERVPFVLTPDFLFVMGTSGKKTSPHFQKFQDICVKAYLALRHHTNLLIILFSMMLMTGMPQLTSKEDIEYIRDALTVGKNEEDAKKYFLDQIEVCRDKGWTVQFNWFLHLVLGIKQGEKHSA
Sequence of PI3-kinase p110-alpha/p85-alpha (P27986 whole entry, the tested form may be a part, canonical isoform): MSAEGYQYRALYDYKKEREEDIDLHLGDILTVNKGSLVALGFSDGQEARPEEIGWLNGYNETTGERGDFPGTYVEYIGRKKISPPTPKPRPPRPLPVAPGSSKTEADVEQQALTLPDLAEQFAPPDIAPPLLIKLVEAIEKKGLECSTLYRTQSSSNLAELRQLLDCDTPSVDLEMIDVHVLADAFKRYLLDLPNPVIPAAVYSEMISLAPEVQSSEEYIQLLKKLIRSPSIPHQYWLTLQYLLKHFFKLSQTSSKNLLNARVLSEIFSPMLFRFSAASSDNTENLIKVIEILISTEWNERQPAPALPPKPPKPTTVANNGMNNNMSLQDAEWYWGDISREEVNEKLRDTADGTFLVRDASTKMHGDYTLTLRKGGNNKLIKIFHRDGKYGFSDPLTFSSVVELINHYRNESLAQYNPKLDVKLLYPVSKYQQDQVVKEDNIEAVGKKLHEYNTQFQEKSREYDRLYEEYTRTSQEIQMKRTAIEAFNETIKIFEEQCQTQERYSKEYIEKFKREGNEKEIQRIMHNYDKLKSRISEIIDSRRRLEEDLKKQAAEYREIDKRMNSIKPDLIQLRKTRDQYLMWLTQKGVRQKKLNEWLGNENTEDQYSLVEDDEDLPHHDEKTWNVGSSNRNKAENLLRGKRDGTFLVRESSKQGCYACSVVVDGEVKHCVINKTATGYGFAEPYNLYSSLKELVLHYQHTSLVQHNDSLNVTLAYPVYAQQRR
Sequence of PI3-kinase p110-alpha/p85-alpha (P42336 whole entry, the tested form may be a part, canonical isoform): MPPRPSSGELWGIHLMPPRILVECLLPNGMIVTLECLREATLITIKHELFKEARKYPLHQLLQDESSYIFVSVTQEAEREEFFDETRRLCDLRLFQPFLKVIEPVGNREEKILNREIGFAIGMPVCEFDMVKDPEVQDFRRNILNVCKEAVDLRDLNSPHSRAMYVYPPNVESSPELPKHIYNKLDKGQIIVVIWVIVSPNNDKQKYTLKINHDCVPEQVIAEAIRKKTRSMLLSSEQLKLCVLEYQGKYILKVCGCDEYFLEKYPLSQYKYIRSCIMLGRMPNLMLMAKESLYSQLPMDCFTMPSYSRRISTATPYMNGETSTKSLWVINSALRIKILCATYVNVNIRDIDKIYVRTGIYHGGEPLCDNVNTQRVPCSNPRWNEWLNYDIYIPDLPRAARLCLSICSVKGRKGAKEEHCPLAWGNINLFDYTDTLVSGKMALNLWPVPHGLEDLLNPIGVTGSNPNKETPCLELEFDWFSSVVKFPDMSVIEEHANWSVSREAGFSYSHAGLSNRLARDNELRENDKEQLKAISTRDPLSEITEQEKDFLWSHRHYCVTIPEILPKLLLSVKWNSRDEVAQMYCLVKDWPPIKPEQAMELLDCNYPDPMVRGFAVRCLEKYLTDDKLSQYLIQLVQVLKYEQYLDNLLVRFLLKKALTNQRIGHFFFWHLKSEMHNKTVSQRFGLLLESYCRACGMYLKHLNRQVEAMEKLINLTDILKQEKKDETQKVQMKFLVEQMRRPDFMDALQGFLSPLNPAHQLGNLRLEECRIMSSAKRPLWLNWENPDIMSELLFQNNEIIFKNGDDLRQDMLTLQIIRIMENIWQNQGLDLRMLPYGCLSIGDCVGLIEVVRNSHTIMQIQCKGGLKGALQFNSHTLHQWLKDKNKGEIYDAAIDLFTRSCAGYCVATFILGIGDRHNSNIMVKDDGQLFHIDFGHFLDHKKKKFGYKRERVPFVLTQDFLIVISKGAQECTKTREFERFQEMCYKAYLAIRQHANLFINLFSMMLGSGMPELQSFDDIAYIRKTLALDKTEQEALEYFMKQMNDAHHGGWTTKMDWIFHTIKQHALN

| Structure (SMILES) | efflux ratio at 1 µM (P-glycoprotein) | pKi [1] | pKd [2] | remaining at 1 h, 1 µM (CYP1A1) [%] | remaining at 3 h, 5 µM [3] [%] | Cmax [4] [ng/mL] | remaining at 3 h, 5 µM [5] [%] | inhibition (Mus musculus [6]) | half-life [7] [h] | half-life [8] [h] | inhibition (Rattus norvegicus) | inhibition (Mus musculus [9]) | AUC(0-t) at 8 h [10] [ng·h/mL] | Activity [11] | hepatocyte CLint at 5 µM [12] [µL/min/1e6 cells] | Tmax [13] [h] |
| --- | --- | --- | --- | --- | --- | --- | --- | --- | --- | --- | --- | --- | --- | --- | --- | --- |
| C[C@@H]1COCCN1c1nc(-c2cnc(N)cc2C(F)F)nc(N2CCOCC2(C)C)n1 | 1.5 | 6.33 | 6.23 | 1.9 | – | – | – | – | – | – | – | – | – | – | – | – |
| C[C@@H]1COCCN1c1nc(-c2cnc(N)cc2C(F)F)nc(N2[C@H](C)COC[C@@H]2C)n1 | – | 6.54 | 5.87 | 45.1 | 44 | 1100 | 75.6 | inactive | 2.4 | 2.9 | inactive | Active | 4650 | Non-Toxic | 1.8 | 0.5 |
